Rows were chosen to be rich in hits. Some 3% of all compounds tested hit in one or more screens of this group.
NPY-Y1 PAM-ag: NPY-Y1 receptor potentiators or agonists, primary screen, cell-based | NPY-Y1 expressing cells, potentiator/agonist activation | AID 1304, 2008 | Neuropeptide Y receptor type 1 (Homo sapiens), P25929 | activation, % at 3.6 µM | actives 0.37% (n = 220,000); in the data active = activation above about 33%, passing the limit was not always enough;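 note: cells stimulated with NPY at EC10 then isoproterenol at EC100; 0% = low agonist plus stimulus and 100% = saturating agonist plus stimulus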
NPY-Y1 antag: NPY-Y1 receptor antagonists, primary screen, cell-based | Neuropeptide Y receptor type 1 (Homo sapiens), P25929 | HEK293-CNG Y1 cells, membrane potential fluorescence; NPY at EC95, then isoproterenol | inhibition, % at 3.6 µM | actives 1% (n = 200,000);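 active = inhibition above the campaign mean inhibition of all tested compounds plus 3 SD, cut at about 20% in these data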;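 note: 0% = DMSO wells given NPY plus isoproterenol and 100% = isoproterenol alone without NPY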
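Material: Y1- and CNG-channel-expressing HEK293 cells / Probe or stimulus: NPY 25 nM then isoproterenol 1 µM plus Ro 20-1724 25 µM / Doses: 3.6 µM single dose, DMSO 0.4% / Schedule: compound incubation 1 h at room temperature, readout 45 min post-stimulation / Signal: membrane potential fluorescence / Benchmarks: isoproterenol-only wells as full block versus NPY-plus-isoproterenol wells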
Hsp70 act: Hsp70 transcriptional activators, primary screen, cell-based, HeLa, Hsp70 promoter luciferase, luminescence, 10 µM | activation, % at 10 µM | actives 0.04% (n = 200,000) | HeLa Hsp70 promoter luciferase reporter; scaled: vehicle 0, proteasome-inhibitor control 100% | AID 1203, 2008;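 active = activation above the mean across all tested compounds plus 3 SD, cutoff set per campaign, cut at about 5.5% in these data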;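 note: 100% = MG132 at 30 µM as the positive control and 0% = DMSO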
NPY-Y2 PAM-ag: NPY-Y2 potentiators or agonists, primary screen, cell-based. Neuropeptide Y receptor type 2 (Homo sapiens), P49146. cells expressing NPY-Y2, potentiator/agonist read-out. activation, % at 3.6 µM. actives 0.45% (n = 220,000). AID 1359, 2008; in the data active = activation above about 27%;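 note: cells stimulated with NPY near EC25 plus isoproterenol at EC100; 0% = vehicle plus submaximal agonist and 100% = vehicle plus saturating agonist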
Target sequence (P49146 whole entry, looked up): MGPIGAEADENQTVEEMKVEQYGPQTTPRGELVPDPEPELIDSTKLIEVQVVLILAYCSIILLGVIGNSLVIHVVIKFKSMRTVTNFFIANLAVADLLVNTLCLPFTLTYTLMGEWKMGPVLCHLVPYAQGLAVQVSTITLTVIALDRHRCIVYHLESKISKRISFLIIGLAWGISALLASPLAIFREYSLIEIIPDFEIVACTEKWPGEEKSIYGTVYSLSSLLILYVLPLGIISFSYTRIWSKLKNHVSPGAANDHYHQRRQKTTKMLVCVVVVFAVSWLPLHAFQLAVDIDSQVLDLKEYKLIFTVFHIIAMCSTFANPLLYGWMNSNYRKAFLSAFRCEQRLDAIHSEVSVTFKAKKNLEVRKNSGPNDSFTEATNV
Wee1 degr inh: Wee1 degradation inhibitors, primary screen, cell-based, HeLa, Wee1K328M-luciferase, luminescence | Wee1-like protein kinase (Homo sapiens), P30291 | HeLa Luc-Wee1K328M stability; 100% = proteasome inhibitor MG132 effect | reporter increase, % at 5 µM | actives 1.2% (n = 220,000);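 active = activation above the mean of all tested compounds plus 3 SD, set per screening run, cut at about 8.8% in these data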;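 note: cells exposed to compound for 20 h before luminescence read; 0% = DMSO alone and 100% = MG132 at 30 µM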
NPY Y2 blocker: NPY-Y2 receptor antagonists, primary screen, cell-based. Neuropeptide Y receptor type 2 (Homo sapiens), P49146. NPY-Y2 expressing cells, antagonist mode. inhibition, % at 2.7 µM. actives 0.99% (n = 140,000). AID 793, 2007; in the data active = inhibition above about 17%;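 note: 0% = vehicle with agonist challenge and 100% = reference antagonist with challenge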
Active calls of the source: *; / = no result given.

SMILES	NPY-Y1 PAM-ag	NPY-Y1 antag	Hsp70 act	NPY-Y2 PAM-ag	Wee1 degr inh	NPY Y2 blocker
CN1CCN(C(=O)C2=C[C@@H](c3ccccc3)C[C@@H](OCc3ccc(CO)cc3)O2)CC1	5	0	1	1	-1	/
Cc1cccn2c(CNCCCOc3cccnc3)c(C(=O)N3CCOCC3)nc12	-5	7	0	-6	2	/
Cc1ccccc1CC1(CO)CCCN(Cc2ccn[nH]2)C1 (stereo not given)	-3	5	0	-11	-1	/
CC(=O)c1ccc(OCC(=O)NCC(c2ccco2)N2CCCCC2)cc1 (stereo not given)	-3	6	0	3	0	/
NCCS(=O)(=O)NC1CCCCC1	16	8	0	1	-4	/
CC1=CC(=O)c2c(O)ccc(O)c2C1=O	11	-3	0	9	-2	/
Cc1ccc(N/C(N)=N/c2nc(CSc3nnc(C)s3)cc(=O)[nH]2)c(C)c1	11	20*	0	-6	3	/
O=C(c1cccc(C(F)(F)F)c1)C1CCCN(Cc2cccn2-c2ncccn2)C1 (stereo not given)	-28	33*	0	-47	-1	/
O=C(c1c[nH]c(C(=O)N2CCN(c3ccccc3F)CC2)c1)c1cccc(Cl)c1Cl	-5	15	0	-2	-1	/
O=C(CNCC1CCCO1)Nc1ccccc1-n1cccc1 (stereo not given)	14	0	0	-1	-2	1
CCCNC(=O)c1noc2c1CCc1cc(OC)ccc1-2	1	-2	0	-15	10*	/
CCc1cc(=O)oc2cc(C)cc(OCC(C)=O)c12	3	/	/	-6	11*	/
O=C(CN1CCN(c2ccccn2)CC1)Nc1cc(C(F)(F)F)ccc1Cl	-23	5	0	13	0	6
CC(=O)c1cnn(-c2ccccc2)c1C	6	0	0	3	-3	/
O=C(Nc1ccnc(-c2ccncc2)n1)C1CC1	-21	-1	0	5	-1	/
CC1=C(C(=O)N2CCOCC2)C(c2cccc3ccccc23)NC(=S)N1 (stereo not given)	19	0	0	-4	11*	2
O=C(CNC1CCCCCC1)Nc1ccccc1N1CCCCC1	12	11	0	-11	8.9*	9
CC1(C)CC(=O)CC(=O)/C1=N\Nc1c(Cl)cc(Cl)cc1Cl	-18	-4	0	-6	-1	3
CC(=O)c1cccc(NC(=O)Cn2nc(-c3ccccc3Cl)ccc2=O)c1	-13	-3	0	-3	11*	/
Brc1ccc(-c2nnc(-c3cccc(Br)c3)o2)cc1	-10	7	0	-23	10*	7
COc1cccc2sc(N(CCN(C)C)C(=O)/C=C/c3cccs3)nc12	98*	-7	0	100*	-1	/
O=C1CC(c2ccccc2)CC(O)=C1C=NCc1ccccc1 (stereo not given)	-2	3	0	-18	-2	7
CCOC(=O)N1CCN(C(=O)c2ccc(N(Cc3ccc(C)cc3)S(C)(=O)=O)cc2)CC1	15	11	0	-1	4	6
O=C(O)c1nn(-c2ccc(Cl)cc2)ccc1=O	-10	-5	1	-5	2	2
Cc1ccc(-c2nnc(N3CCOCC3)c3ccccc23)cc1S(=O)(=O)NCC1CCCO1 (stereo not given)	-1	5	0	0	4	2
SMILES	NPY-Y1 PAM-ag	NPY-Y1 antag	Hsp70 act	NPY-Y2 PAM-ag	Wee1 degr inh	NPY Y2 blocker
OCCNc1nc(-c2ccccc2)nc2c1oc1ccccc12	5	/	/	-1	-1	/
CC1=NN(c2nc(-c3ccc(C)cc3)cs2)C(=O)C1N=Nc1ccc(C(N)=O)cc1 (stereo not given)	8	-1	0	9	9.9*	/
Cc1cccc(-n2c(SCC(=O)N3CC(=O)Nc4ccccc43)nc3ccccc3c2=O)c1C	8	3	-1	8	0	5
COC(=O)CSc1ccc(S(=O)(=O)N2CCOCC2)cc1[N+](=O)[O-]	-3	-3	0	7	9.3*	5
CC1=[N+](C)c2ccc3ccccc3c2C1(C)C	-71	27*	0	-32	-2	22*
O=C(Cn1nc(C(=O)O)c2ccccc2c1=O)Nc1ccc2c(c1)OCO2	-12	/	/	4	0	/
Cc1ccc(S(=O)(=O)c2cnc(-c3ccccc3)nc2N2CCN(C)CC2)cc1	-4	12	0	-20	2	/
CCn1cc(CNCc2c(C(=O)N3CCCCC3)nc3c(C)cccn23)cn1	-16	21*	0	-10	-1	/
Cc1cc(=O)oc2cc(O)c(N=Nc3ccccc3)cc12	12	/	/	0	9.4*	/
CCOC(=O)N1CCN(C(=O)c2cc3c(s2)-c2ccccc2OC3)CC1	-40	7	0	-14	-1	10
O=C(O)c1ccc(C(=O)c2ccc3c(c2)C(=O)N(CC2CCCO2)C3=O)cc1 (stereo not given)	4	-2	0	0	10*	/
CC(CCc1ccccc1)NCC(O)c1ccc(O)c(C(N)=O)c1 (stereo not given)	116*	-14	0	103*	0	1
CS(=O)(=O)N(CC(=O)Nc1ccc2c(c1)OCO2)Cc1ccccc1	-18	8	0	-12	0	8
O=C(CNCC1CCCO1)Nc1ccccc1N1CCOCC1 (stereo not given)	42*	-1	0	3	-2	2
Fc1cccc(NC(=S)N2CCCCC2)c1	104*	-3	0	-5	-2	1
Cc1ccc(CNS(=O)(=O)c2ccc3c(c2)n(C)c(=O)c(=O)n3C)cc1	-1	4	0	-5	10*	/
CC(C)(C)NCC(O)COc1c(F)cc(Br)cc1F (stereo not given)	51*	-7	0	66*	-2	0
O=[N+]([O-])c1ccc(/C=N/NC(=S)Nc2ccccc2F)o1	1	1	0	5	-2	2
CCOC(=O)c1sc(NC(=O)CN2C(=O)NC3(CCCCCCC3)C2=O)c(C(=O)OCC)c1C	68*	/	/	102*	-2	/
O=C(COC(=O)c1c2c(nc3ccccc13)CCCC2)Nc1ccc2c(c1)OCO2	-2	20*	0	-8	3	17*
COCn1c(-c2ccc(OC)cc2)nc2ccccc21	-8	2	0	4	9.2*	1

Screening results (PubChem)
